Test results taken from ChEMBL document CHEMBL4257584, “Sterol 14α-Demethylase Structure-Based Optimization of Drug Candidates for Human Infections with the Protozoan Trypanosomatidae” (J Med Chem, 2018).
Each block holds one molecule with its values, some of them ahead of it. Active and inactive are the calls of the source. The rule behind the calls is not given here.

Key:
[1] = Half life in CD1 mouse liver microsomes at 1 uM preincubated for 5 mins followed by NADPH addition and measured by LC/MS/MS analysis; type: ADME, microsome; settings: CD1, mouse, liver microsomes
[2] = Drug uptake in BALB/c mouse lungs at 25 mg/kg, po via gavage measured after 4 hrs post dose by […]; type: ADME, organism-based, Lung; settings: read-out: Drug uptake
Method in brief: (§1)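 BALB/c mice get a single oral gavage dose of 25 mg/kg; tissues are collected 4 h post-dose. About 100 mg tissue is diluted 5-fold in PBS and homogenized. Homogenate is extracted as for plasma (ketoconazole internal standard, acetonitrile extraction) and quantified by HPLC-UV at 291 nm, 0.1 μM detection limit, n=2.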

[3] = Half life in Sprague-Dawley rat liver microsomes at 1 uM preincubated for 5 mins followed by NADPH addition and measured by LC/MS/MS analysis; type: ADME, microsome; settings: Sprague-Dawley, liver microsomes
[4] = Lipophilicity, log P of the compound; type: physicochemical; settings: octanol/water
[5] = Hepatic clearance in CD1 mouse liver microsomes at 1 uM preincubated for 5 mins followed by NADPH addition and measured after 45 mins by LC/MS/MS analysis; type: ADME, microsome
[6] = Drug uptake in BALB/c mouse brain at 25 mg/kg, po via gavage measured after 4 hrs post dose by […]; type: ADME, organism-based; settings: read-out: Drug uptake; method in brief: as §1
[7] = Intrinsic clearance in CD1 mouse liver microsomes at 1 uM preincubated for 5 mins followed by NADPH addition and measured after 45 mins by LC/MS/MS analysis; type: ADME, microsome; settings: read-out: CLH
[8] = Hepatic clearance in human liver microsomes at 1 uM preincubated for 5 mins followed by NADPH addition and measured after 45 mins by LC/MS/MS analysis; type: ADME, microsome
[9] = system: Mus musculus; experiment: Drug metabolism in mouse plasma assessed as glucuronidation of the N-pyridinyl site formation at 25 mg/kg, po by HPLC analysis; type: ADME, organism-based; settings: in vivo
[10] = Intrinsic clearance in human liver microsomes at 1 uM preincubated for 5 mins followed by NADPH addition and measured after 45 mins by LC/MS/MS analysis; type: ADME, microsome; settings: read-out: CLH
[11] = Intrinsic clearance in Sprague-Dawley rat liver microsomes at 1 uM preincubated for 5 mins followed by NADPH addition and measured after 45 mins by LC/MS/MS analysis; type: ADME, microsome; settings: read-out: CLH
[12] = Drug uptake in BALB/c mouse liver at 25 mg/kg, po via gavage measured after 4 hrs post dose by […]; type: ADME, organism-based; settings: read-out: Drug uptake; method in brief: as §1
[13] = Drug uptake in BALB/c mouse spleen at 25 mg/kg, po via gavage measured after 4 hrs post dose by […]; type: ADME, organism-based; settings: read-out: Drug uptake; method in brief: as §1
[14] = Drug uptake in BALB/c mouse blood at 25 mg/kg, po via gavage measured after 4 hrs post dose by […]; type: ADME, organism-based; settings: read-out: Drug uptake; method in brief: as §1
[15] = Half life in human liver microsomes at 1 uM preincubated for 5 mins followed by NADPH addition and measured by LC/MS/MS analysis; type: ADME, microsome; settings: liver microsomes
[16] = Maximum plasma concentration in BALB/c mouse at 25 mg/kg, po via gavage by […]; type: ADME, organism-based; set-up: dose 25 mg/kg, route oral
Method in brief: (§2)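 Single oral gavage dose of 25 mg/kg in BALB/c mice; blood sampled at 1, 2, 4, 6, 10, 16, 24 h. Plasma is diluted in PBS with ketoconazole internal standard, extracted with 80% acetonitrile, dried and redissolved. Analysed by reversed-phase HPLC with UV at 291/250 nm, 0.1 μM detection limit. Lifetime is time until undetectable.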

[17] = Hepatic clearance in Sprague-Dawley rat liver microsomes at 1 uM preincubated for 5 mins followed by NADPH addition and measured after 45 mins by LC/MS/MS analysis; type: ADME, microsome
Method in brief: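 Pooled liver microsomes at 0.5 mg/mL: human (mixed gender), male Sprague-Dawley rat, or male CD-1 mouse, with test compound at 1 μM, triplicate. In vitro t1/2 is scaled to CLint (45 mg microsomes/g liver; 45 g liver/kg scaling factor). CLhep uses well-stirred model with hepatic blood flow 21 (human), 70 (rat), 90 (mouse) mL/min/kg.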

[18] = Drug uptake in BALB/c mouse heart at 25 mg/kg, po via gavage measured after 4 hrs post dose by […]; type: ADME, organism-based; settings: read-out: Drug uptake; method in brief: as §1
[19] = target: Sterol 14-alpha demethylase (Trypanosoma cruzi (strain CL Brener), UniProt Q7Z1V1); experiment: Binding affinity to Trypanosoma cruzi Y CYP51A expressed in Escherichia coli
Method in brief: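 Recombinant CYP51A from Y strain T. cruzi, expressed in E. coli and purified, titrated spectrally at 0.5 μM P450 in 5 cm path cuvettes with ligand over 0.1–1 μM. Type of absorbance change in difference spectra Δ(A430-A411) plotted against ligand concentration. Apparent Kd obtained by fitting to the Morrison quadratic tight-binding equation by nonlinear regression.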

[20] = system: Mus musculus; experiment: Toxicity in Swiss Webster mouse assessed as effect on motility at 200 mg/kg, po administered as single dose measured after 48 hrs; type: organism-based; settings: in vivo
Method in brief: (§3)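 Swiss Webster mice (21–23 g, n=3) get a single oral 200 mg/kg dose, given as in the PK study. They are inspected for toxic and sub-toxic signs per OECD guidelines (behaviour, motility, neurological state, skin, fur), and body weight is tracked 0–48 h. At 48 h, mice are euthanized and organ weights are normalized to body weight. Blood is taken for haematology and plasma biochemistry.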

[21] = system: Mus musculus; experiment: Toxicity in Swiss Webster mouse assessed as effect on spleen weight at 200 mg/kg, po administered as single dose measured after 48 hrs; type: organism-based; settings: in vivo; method in brief: as §3
[22] = system: Mus musculus; experiment: Toxicity in Swiss Webster mouse assessed as effect on skin at 200 mg/kg, po administered as single dose measured after 48 hrs; type: organism-based; settings: in vivo; method in brief: as §3
[23] = Plasma concentration in BALB/c mouse assessed as time until the compound becomes undetectable at 25 mg/kg, po via gavage […]; type: ADME, organism-based; settings: in vivo; method in brief: as §2
[24] = system: Mus musculus; experiment: Toxicity in Swiss Webster mouse assessed as effect on kidney weight at 200 mg/kg, po administered as single dose measured after 48 hrs; type: organism-based; settings: in vivo; method in brief: as §3
[25] = system: Mus musculus; experiment: Toxicity in Swiss Webster mouse assessed as effect on neurological conditions at 200 mg/kg, po administered as single dose measured after 48 hrs; type: organism-based; settings: in vivo; method in brief: as §3
[26] = system: Trypanosoma cruzi; experiment: Antiparasitic activity against GFP-expressing Trypanosoma cruzi Tulahuen amastigote formss infected in cardiomyocytes assessed as reduction in rate of parasite multiplication within infected cardiomyocytes measured at 72 hrs post infection by fluorescence microscopy; type: functional, organism-based
Method in brief: (§4)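 GFP-expressing trypomastigotes (Tulahuen or Y strain) infect cardiomyocyte monolayers at 10 parasites per cell, in DMEM + 10% FBS. Unbound parasites are washed off. At 24 h of infection, inhibitors at 0.5–25 nM in DMSO/DMEM are added and cultured 48 h. Read-out is at 72 h post-infection as GFP fluorescence (RFU) after PBS wash; microscopy uses paraformaldehyde fixation, DAPI and phalloidin stain. Triplicate.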

[27] = system: Mus musculus; experiment: Toxicity in Swiss Webster mouse assessed as effect on body weight at 200 mg/kg, po administered as single dose measured after 48 hrs; type: organism-based; settings: in vivo; method in brief: as §3
[28] = system: Mus musculus; experiment: Toxicity in Swiss Webster mouse assessed as effect on lung weight at 200 mg/kg, po administered as single dose measured after 48 hrs; type: organism-based; settings: in vivo; method in brief: as §3
[29] = system: Mus musculus; experiment: Toxicity in Swiss Webster mouse assessed as alteration in body to organ ratio at 200 mg/kg, po administered as single dose measured after 48 hrs; type: organism-based; settings: in vivo; method in brief: as §3
[30] = system: Mus musculus; experiment: Toxicity in Swiss Webster mouse assessed as effect on heart weight at 200 mg/kg, po administered as single dose measured after 48 hrs; type: organism-based; settings: in vivo; method in brief: as §3
[31] = target: Putative lanosterol 14-alpha-demethylase (Leishmania infantum) (UniProt A2TEF2); experiment: Inhibition of Leishmania infantum CYP51 expressed in Escherichia coli using [3-3H]-obtusifoliol as substrate after 60 mins by LC-MS analysis
Method in brief: (§5)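 Reconstituted reaction: 1 μM purified CYP51, 2 μM T. brucei NADPH-P450 reductase, 100 μM dilauroylphosphatidylcholine, isocitrate dehydrogenase/isocitrate regeneration, 50 mM K phosphate pH 7.2, 10% glycerol. [3-3H]sterol substrate at 50 μM final (eburicol for T. cruzi; obtusifoliol for T. brucei and L. infantum) with inhibitor at 1.1 μM final. Preincubate 60 s at 37 °C, start with 100 μM NADPH, run 60 min, EtOAc extraction. Gives % inhibition of 14α-demethylation, triplicate, mean ± SD.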

[32] = system: Trypanosoma cruzi; experiment: Antiparasitic activity against GFP-expressing Trypanosoma cruzi Y amastigote formss infected in cardiomyocytes assessed as reduction in rate of parasite multiplication within infected cardiomyocytes measured at 72 hrs post infection by fluorescence microscopy; type: functional, organism-based; method in brief: as §4
[33] = system: Mus musculus; experiment: Toxicity in Swiss Webster mouse assessed as effect on biochemical plasma parameters at 200 mg/kg, po administered as single dose measured after 48 hrs; type: organism-based; settings: in vivo; method in brief: as §3
[34] = target: Putative lanosterol 14-alpha-demethylase (Leishmania infantum, UniProt A2TEF2); experiment: Binding affinity to Leishmania infantum CYP51 expressed in Escherichia coli
Method in brief: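 Purified E. coli-expressed L. infantum CYP51 at 0.5 μM is titrated with ligand at 0.1–1 μM in 5 cm path cuvettes. Difference-spectrum absorbance change Δ(A430−A411) is plotted against ligand concentration. Apparent Kd comes from a Morrison (quadratic) tight-binding fit by nonlinear regression.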

[35] = system: Mus musculus; experiment: Toxicity in Swiss Webster mouse assessed as effect on fur profile at 200 mg/kg, po administered as single dose measured after 48 hrs; type: organism-based; settings: in vivo; method in brief: as §3
[36] = system: Mus musculus; experiment: Toxicity in Swiss Webster mouse assessed as effect on animal behavior at 200 mg/kg, po administered as single dose measured after 48 hrs; type: organism-based; settings: in vivo; method in brief: as §3
[37] = target: Sterol 14-alpha demethylase (Trypanosoma cruzi (strain CL Brener)) (UniProt Q7Z1V1); experiment: Inhibition of Trypanosoma cruzi Y CYP51 expressed in Escherichia coli using [3-3H]-eburicol as substrate after 60 mins by LC-MS analysis; method in brief: as §5
[38] = system: Mus musculus; experiment: Toxicity in Swiss Webster mouse at 200 mg/kg, po administered as single dose measured after 48 hrs measured at 48 hrs post dose; type: organism-based; settings: in vivo; method in brief: as §3
[39] = system: Mus musculus; experiment: Toxicity in Swiss Webster mouse assessed as effect on liver weight at 200 mg/kg, po administered as single dose measured after 48 hrs; type: organism-based; settings: in vivo; method in brief: as §3
[40] = target: Lanosterol 14-alpha-demethylase (Trypanosoma brucei brucei (strain 927/4 GUTat10.1)) (UniProt Q385E8); experiment: Inhibition of Trypanosoma brucei […] CYP51 expressed in Escherichia coli using [3-3H]-obtusifoliol as substrate after 60 mins by LC-MS analysis; method in brief: as §5
Chain of Lanosterol 14-alpha-demethylase (Trypanosoma brucei brucei (strain 927/4 GUTat10.1)) (Q385E8 1-481): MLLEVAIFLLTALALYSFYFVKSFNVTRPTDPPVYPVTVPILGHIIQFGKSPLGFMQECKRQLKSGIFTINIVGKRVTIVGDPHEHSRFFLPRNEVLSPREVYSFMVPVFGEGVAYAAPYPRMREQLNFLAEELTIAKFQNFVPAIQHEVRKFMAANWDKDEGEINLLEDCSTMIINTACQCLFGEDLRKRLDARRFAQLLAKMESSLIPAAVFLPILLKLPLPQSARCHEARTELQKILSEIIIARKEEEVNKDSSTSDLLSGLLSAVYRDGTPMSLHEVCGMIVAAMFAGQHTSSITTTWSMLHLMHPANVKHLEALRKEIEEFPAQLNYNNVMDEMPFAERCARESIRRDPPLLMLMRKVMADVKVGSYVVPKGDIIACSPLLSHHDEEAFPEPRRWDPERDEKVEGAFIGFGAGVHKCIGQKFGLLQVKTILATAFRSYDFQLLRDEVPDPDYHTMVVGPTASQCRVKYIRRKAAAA

Chain of Sterol 14-alpha demethylase (Q7Z1V1 whole entry): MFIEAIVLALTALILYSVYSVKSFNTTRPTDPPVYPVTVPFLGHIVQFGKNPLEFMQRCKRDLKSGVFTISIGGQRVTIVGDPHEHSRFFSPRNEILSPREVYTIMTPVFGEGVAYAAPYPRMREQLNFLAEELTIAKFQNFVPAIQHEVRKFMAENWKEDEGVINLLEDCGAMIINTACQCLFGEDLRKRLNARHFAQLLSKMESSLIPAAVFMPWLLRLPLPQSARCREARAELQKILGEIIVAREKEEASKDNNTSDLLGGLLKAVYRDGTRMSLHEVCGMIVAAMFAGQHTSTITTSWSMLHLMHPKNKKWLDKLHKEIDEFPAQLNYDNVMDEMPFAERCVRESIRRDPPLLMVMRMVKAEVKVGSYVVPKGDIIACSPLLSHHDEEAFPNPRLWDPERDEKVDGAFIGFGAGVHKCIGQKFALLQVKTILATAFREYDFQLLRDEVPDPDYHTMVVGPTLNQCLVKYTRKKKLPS
Chain of Sterol 14-alpha demethylase (Trypanosoma cruzi (strain CL Brener)) (Q7Z1V1 whole entry, looked up): as the sequence (Q7Z1V1 whole entry) above
Chain of Putative lanosterol 14-alpha-demethylase (A2TEF2 whole entry): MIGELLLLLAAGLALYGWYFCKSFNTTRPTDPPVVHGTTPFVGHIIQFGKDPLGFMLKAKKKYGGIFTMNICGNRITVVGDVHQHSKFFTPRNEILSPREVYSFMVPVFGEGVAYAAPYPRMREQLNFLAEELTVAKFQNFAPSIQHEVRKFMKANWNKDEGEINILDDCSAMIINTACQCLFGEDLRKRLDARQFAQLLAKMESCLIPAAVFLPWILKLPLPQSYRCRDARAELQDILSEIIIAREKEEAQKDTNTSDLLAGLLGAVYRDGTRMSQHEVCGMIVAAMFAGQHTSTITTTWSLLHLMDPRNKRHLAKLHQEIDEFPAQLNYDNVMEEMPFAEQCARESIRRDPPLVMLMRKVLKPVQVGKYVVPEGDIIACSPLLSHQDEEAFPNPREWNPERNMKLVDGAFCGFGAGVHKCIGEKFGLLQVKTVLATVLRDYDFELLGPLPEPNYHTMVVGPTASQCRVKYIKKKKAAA
Chain of Putative lanosterol 14-alpha-demethylase (Leishmania infantum) (A2TEF2 1-480): as the sequence (A2TEF2 whole entry) above

half-life at 1 µM [1]: 55 min
concentration at 4 h [2]: 1 µM
half-life at 1 µM [3]: 54 min
logP [4]: 5.27
CLhep predicted at 1 µM [5]: 47.1 mL/min/kg
concentration at 4 h [6]: < 0.1 µM
CLint scaled at 1 µM [7]: 99 mL/min/kg
CLhep predicted at 1 µM [8]: 11.1 mL/min/kg
Drug metabolism [9]: Metabolite_Detected
CLint scaled at 1 µM [10]: 23.5 mL/min/kg
CLint scaled at 1 µM [11]: 52.3 mL/min/kg
concentration at 4 h [12]: 0.4 µM
concentration at 4 h [13]: < 0.1 µM
concentration at 4 h [14]: < 0.1 µM
half-life at 1 µM [15]: 53 min
Cmax [16]: < 0.1 µM
CLhep predicted at 1 µM [17]: 29.9 mL/min/kg
concentration at 4 h [18]: 0.1 µM
SMILES: O=C(N[C@@H](Cn1ccnc1)c1ccc(-c2ccc(F)cc2)cc1Cl)c1ccc(-c2nnc(-c3ccncc3)o2)cc1

SMILES: O=C(N[C@@H](Cn1ccnc1)c1ccc(Cl)cc1Cl)c1ccc(-c2nnc(-c3ccc(F)c(F)c3)o2)cc1
Kd [19]: 4.2 nM
Activity [20]: Non-Toxic
concentration at 4 h [2]: 46 µM
Activity [21]: Non-Toxic
CLhep predicted at 1 µM [5]: 34.5 mL/min/kg
concentration at 4 h [6]: 8 µM
Activity [22]: Non-Toxic
Time [23]: 16 h
CLint scaled at 1 µM [7]: 55.8 mL/min/kg
Activity [24]: Non-Toxic
Activity [25]: Non-Toxic
EC50 [26]: 1.6 nM
Activity [27]: Non-Toxic
Activity [28]: Non-Toxic
Activity [29]: Non-Toxic
Activity [30]: Non-Toxic
concentration at 4 h [12]: 38 µM
inhibition [31]: Active
concentration at 4 h [13]: 28 µM
EC50 [32]: 3 nM
concentration at 4 h [14]: 36 µM
Activity [33]: Non-Toxic
Kd [34]: 1.7 nM
Activity [35]: Non-Toxic
Activity [36]: Non-Toxic
Cmax [16]: 38 µM
inhibition [37]: Active
NOAEL [38]: > 200 mg/kg
Activity [39]: Non-Toxic
inhibition [40]: Active
concentration at 4 h [18]: 36 µM
